# Experimental data pooled from the literature.
# Compare with care: the assays were run in different laboratories.
# Adora1: Adenosine receptor A1 (Adora1, Rattus norvegicus, UniProt P25099)
# HRH1: Histamine H1 receptor (HRH1, Homo sapiens, UniProt P35367)
Compound,target,assay,setting,Ki [nM]
CCCCCCN1CCCn2c1nc1c2c(=O)n(C)c(=O)n1C,Adora1,"ligand displacement, radioligand",cell membranes,2870
CC[C@H](NC(=O)[C@H](CS(=O)(=O)CC1CC1)N[C@@H](c1ccc(F)cc1)C(F)(F)F)C(=O)C(=O)NC1CC1,"Cathepsin L2 (CTSV, Homo sapiens, UniProt O60911)","enzyme activity, inhibitor, fluorescence",with preincubation,0.25
C#CCN1CCCn2c1nc1c2c(=O)n(C)c(=O)n1C,Adora1,"ligand displacement, radioligand",cell membranes,≥ 25000
CCn1c(-c2nc3cc(C(=O)N4CCC[C@@H](N)C4)cc(OC)c3n2C)cc2cccnc21,"Protein-arginine deiminase type-4 (PADI4, Homo sapiens, UniProt Q9UM07)","enzyme activity, inhibitor",,16000
CCN1CCCn2c1nc1c2c(=O)n(C)c(=O)n1C,Adora1,"ligand displacement, radioligand",cell membranes,≥ 25000
O=C1CCCc2ccc(OCc3ccc(OCCCN4CCCCC4)cc3)cc21,HRH1,"ligand displacement, radioligand",cell membranes,3690
Nc1nc2c(c(=O)[nH]1)N(C=O)[C@H](CNc1ccc(C(=O)N[C@@H](CCC(=O)O)C(=O)O)cc1)CN2,"Proton-coupled folate transporter (Homo sapiens, UniProt Q96NT5)","transporter uptake, inhibitor, radiometric",pH 5.5,380
CN1CCC(C2c3ccccc3C=Cc3ccccc32)CC1,HRH1,"cell-free assay, radioligand",,0.501
CN(C)c1ccc(/C=C/C=C2\CCc3ccc(OCCCN4CCCCC4)cc3C2=O)cc1,HRH1,"ligand displacement, radioligand",cell membranes,1970
CC(C)CN1CCCn2c1nc1c2c(=O)n(C)c(=O)n1C,Adora1,"ligand displacement, radioligand",cell membranes,2690
NC(=O)CCNC(=S)NCCCC[C@H](NS(=O)(=O)c1cccc(F)c1)C(=O)N[C@@H](Cc1c[nH]c2ccccc12)C(=O)NC1CCC1,"NAD-dependent protein deacylase sirtuin-5, mitochondrial (SIRT5, Homo sapiens, UniProt Q9NXA8)","enzyme activity, inhibitor",,3300
CCCCN1CCC(COC(=O)c2ccc(N)c(OCF)c2)CC1,"Muscarinic acetylcholine receptor M4 (CHRM4, Homo sapiens, UniProt P08173)","cell-free assay, radioligand",,> 10000
